Test results as given in the RNAGym collection of RNA variant scans (doi:10.1126/science.aae0568).
This sample holds only a part of the variants without activity.

B1: tRNA (parent)
chain: GUUCCGUUGGCGUAAUGGUAACGCGUCUCCCUCCUAAGGAGAAGACUGCGGGUUCGAGUCCCGUACGGAACG

Variants of: B1
Assay: yeast fitness relative to wild type (ratio to wild type); higher = fitter; tRNA-Arg(CCU), competitive growth, 37 C, YPD
How it was run: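 The tRNA-Arg(CCU) gene variants were made by chemical synthesis with a 3% per-site mutation rate at 69 sites and inserted at the native genomic locus of Saccharomyces cerevisiae. After pooling, the strains were competed in YPD at 37°C for 24 hours in six parallel replicates. Gene amplicons from the start population and each end population were read by 100-nucleotide paired-end sequencing, and Darwinian fitness relative to wild type was taken from genotype frequency changes. Genotypes needed ≥ 100 starting reads, and estimates < 0.5 were set to 0.5.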

Variant | yeast fitness
A43G U47C A65U | 0.668
A43U G51C C61G | 0.593
G38U A65G | 0.802
A40U G56C | 0.651
G41C G48A | 0.981
A42C U53A G68C | ≤ 0.5
A43U G51A | 1
G38U | 1.01
G38C | 0.806
A40C G48C | 0.684
G38A A69C | 0.847
A42C A57U C66U | ≤ 0.5
A40G G44A A70G | 0.567
G41A G58A | 1
A43C G44A U59A | 0.593
A42U U53C | 0.732
A42G G50A | 0.842
A42G U47C C62A C66U | ≤ 0.5
G39C A57U | 0.682
G39C A57G | 0.705
G41A C49A C62U G68C | ≤ 0.5

Variant | yeast fitness
A43C G63U | 0.638
A43C A45U C61A C62U C66U | ≤ 0.5
A43U C62A A65U C66U | ≤ 0.5
G39C U53C | 0.747
A42U A43G G67A | 0.574
G41A C61U | 0.786
A43U C55A A65U A70G | 0.56
A43G C60G | 0.734
G39A G63A | 0.945
A42U A43G G48C U53A A70C | 0.525
A42U A57U | 0.682
A42C G48C A70U | 0.666
A42U C62A U64G C66G | ≤ 0.5
A42U C46U | 0.97
G41C A65C A70U | 0.641
A43C C66U | 0.948
G39C G56C | 0.553
A43G A57G | 0.924
A40C C49U A69C | 0.592
A43C C49G A57G | 0.591
A40G G52C C66G | ≤ 0.5

Variant | yeast fitness
A42G A65C A69C A70G | 0.577
A42U G44A | 1.01
G39C G58A | 0.876
A40U A42C G44A G51A A65G | 0.542
G39A G48A A57U | ≤ 0.5
A43C C46U | 1.03
G38A G56A | 1.02
A40U U47A | 0.856
G41C A43C | 0.731
A40C G68C | 0.641
A40C G68U | 0.788
G39A G44A G50A G63C | ≤ 0.5
A40C G58A | 0.962
A40G G44C | 0.676
G41C G52C A65U | ≤ 0.5
A40C A70U | 0.797
G38A U47C | 0.837
A42G C55U | 0.688
A42U C66G | 0.712
G41A U53G U64A | ≤ 0.5
G41A G52U U64A G68A | 0.622

Variant | yeast fitness
A42U A43U C62A A65U A69G | 0.567
A40U | 0.988
A40C | 1
A40G | 1.01
G41A C60G | 0.646
A42U A43C | 0.994
G38A U54C A65U | 0.581
A42U U47C C62U | 0.628
A42U A43G G48C U53A A69C | 0.589
A42G G48A | 0.863
G38C U59C | 0.711
A40C C46U A65G G68C | 0.59
A40C U64C | 0.912
A40G C61U A65U | ≤ 0.5
G41A C60A C61U A69U | ≤ 0.5
A42C U53A U54C U64A | ≤ 0.5
A43C G58A | 0.944
A42G U47G G68U | ≤ 0.5
A42G A45C G48C | ≤ 0.5
A43U C66A | 0.619
